From ChEMBL document CHEMBL4513216, “Probing the Open Global Health Chemical Diversity Library for Multistage-Active Starting Points for Next-Generation Antimalarials” (ACS Infect Dis, 2020) come the findings set out here.

The data set is described as follows: Toxicity liver stage against HepG2, at 10uM. Also noted: test concentration 10 uM, cell line HepG2-A16-CD81EGFP. To be noted: human, HepG2-A16-CD81EGFP cells; read-out: INHIBITION
In kind it is cell-based. The essentials: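 Uninfected HepG2-A16-CD81EGFP cells, 3 × 10^3 per well, 1536-well, plated on prespotted compound at 10 μM final, parasite-free screening media added to match infected plates; puromycin 10 μM positive, DMSO 0.5% negative; run in parallel with 48 h PbLuc assay at 37 °C, 5% CO2; viability by CellTiter-Glo luminescence, normalized to controls.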
With `Cc1cc2ncn(C(=O)N3CCCC3)c2cc1C`, the cytotoxicity at 10 µM is -6.01%.
`COc1ccc(-c2n[nH]cc2CN2CCSCC2)c(OC)c1`: the cytotoxicity at 10 µM was 6.4%.
In the case of `CC(C)(C)CNC[C@H]1Cn2ccnc2CO1` it was -6.17%; in that of `O=C1CO[C@H]2CN(C3CCOCC3)C[C@H]2N1Cc1ccncc1`, 5.89%.
To `CN1Cc2cc(F)ccc2N(CC(C)(C)O)CCC1=O` belongs -2.02%.
In the case of `CC(C)(C)CC(=O)N1[C@@H](c2ccco2)[C@@H](CO)C[C@]12CCCCNC2=O` it was 0.122%; in that of `CCNC(=O)N1CC2=CC(C)(C)COc3ccc(OC)c(c32)C1`, 8.47%.
As to `CC(C)CCc1n[nH]c(C(=O)O)c1I`, the cytotoxicity at 10 µM is -1.93%.
With `COCC(C)NC(=O)c1cn(C(C)C)cc2c(=O)[nH]nc1-2` (configuration not stated), the cytotoxicity at 10 µM was -12.6%.
In the case of `O=C(Nc1nc2c(s1)CN(C(=O)NCc1cccs1)CC2)C1CC1` it was -0.707%; in that of `O=C(c1nnn(-c2ccccc2Cl)c1-c1ccccn1)N1CCSCC1`, 4.92%.
To `CC(C)CC(=O)N1CCN(c2cc(N(C)C)cnn2)CC1` belongs 4.17%; to `CCOc1ccc(NC(C)=O)cc1S(=O)(=O)Nc1nnc(C)s1`, -17.6%; to `CC(=O)NCCOc1c(Cl)cccc1Cl`, -8.87%.
Regarding `NC(=O)CN1C[C@@H](c2ccccc2F)[C@@]2(CCCCC(=O)N2)C1`, the cytotoxicity at 10 µM is 7.04%.
In the case of `COc1ccc(CN(C)Cc2ccnc(C3CCCO3)n2)cc1` (configuration not stated) it was 7.67%; in that of `Cc1nn(C)cc1-c1cc(C(=O)NCC(C)(C)c2cccc(F)c2)n[nH]1`, 0.68%; in that of `O=C(O)c1ccccc1-n1cc(CN2CCC(c3cc[nH]n3)C2)cn1` (configuration not stated), 1.1%.
In the case of `CNc1cc(C2CCCN2C(=O)CCc2ccccc2F)ccn1` (configuration not stated) it was -2.01%.
`Cc1ccccc1CN1CCCC1c1cncc(Nc2nncs2)n1` (configuration not stated): the cytotoxicity at 10 µM was found to be 1.66%.
To `CCC(=O)N1CCN(C)C(=O)C(Cc2ccccc2-c2cccs2)C1` (configuration not stated) belongs 4.89%.
On to `O=C(Cn1c(C(F)F)cc2cccnc21)NC1CCCC1`, for which the cytotoxicity at 10 µM is -22.2%.
To `Cn1ccnc1CN1CC[C@H](O)[C@@H](n2ccc(=O)[nH]c2=O)CC1` belongs -9.31%; to `Cc1ccc(CC2CCCN(S(C)(=O)=O)C2)nc1` (configuration not stated), -8.58%; to `O=C(NC1(C(=O)O)CCCC1)C1Cc2cc(F)ccc2O1` (configuration not stated), -0.183%.
In the case of `CC1(C)CN(Cc2ccncc2)CCS1(=O)=O` it was -4.95%; in that of `CC(C)CC(=O)NCC(O)c1c(F)cccc1F` (configuration not stated), -2.24%.
To `Nc1nccnc1C(=O)NC1CCCN(Cc2c(F)cccc2F)C1` (configuration not stated) belongs -2.14%; to `COCc1nccc(C2CCCN(Cc3ccc(C#N)cc3F)C2)n1` (configuration not stated), 27.3%.
For the compound `O=C(CCc1ccccn1)N1CCCC(N2CCNC2=O)C1` (configuration not stated), the cytotoxicity at 10 µM turned out to be 6.99%.
To `CN(CC1(O)CCCC1)C(=O)c1cccc(Nc2cnccn2)c1` belongs -4.27%; to `O=C(NC1CCCN(c2ccc(OC(F)F)cc2)C1)c1c[nH]nn1` (configuration not stated), 24.8%.
In the case of `CN(CC(=O)Nc1cccc(F)c1)Cc1nc(N)nc(N(C)C)n1` it was -6.13%; in that of `COc1ccc(CN2CCN(C(C)=O)CC2)cc1SC(F)(F)F`, 7.31%.
To `Cc1nnc2n1CC(CNc1ncnc3ccccc13)CC2` (configuration not stated) belongs -40%; to `COCCN(Cc1ccco1)Cc1nc(-c2ccsc2)no1`, 1.02%.
In the case of `Cc1ccc(OCCSCCn2nc3ccccn3c2=O)cc1`, the cytotoxicity at 10 µM was determined as 7%.
In the case of `N#CC1(NC(=O)c2ccc(-c3nc(C4CC4)n[nH]3)cc2)CCSC1` (configuration not stated) it was 4.39%.
As for `CCOc1cccc(NS(=O)(=O)c2cc(C)c(C(=O)O)s2)c1`, the cytotoxicity at 10 µM was -5.28%.
In the case of `Cc1ccsc1CN(C)C(=O)Cn1nc(-c2ccc(F)cc2)oc1=O` it was 1.31%.
On to `Cc1ccc(OCCC(=O)NC2CCc3nccn3C2)cc1` (configuration not stated), for which the cytotoxicity at 10 µM was -8.15%.
To `COCC1c2nnn(C)c2CCN1C(=O)COc1ccccc1C` (configuration not stated) belongs -100%; to `Cn1cc(CN2CC[C@H](O)[C@@H]2Cc2ccncc2)cn1`, 3.6%; to `CC(=O)N1CCC2(CCCN(C(=O)c3ccccc3)C2)C1` (configuration not stated), 9.52%.
As to `O=C1NCC2(CCCN(C(=O)c3csc(-c4cccs4)n3)C2)O1` (configuration not stated), the cytotoxicity at 10 µM turned out to be 0.55%.
In the case of `COc1ncc(C(=O)N(Cc2cnn(C)c2)C(C)C)cn1` it was 4.23%; in that of `CCc1ccccc1CN1CCn2nc(CNC(C)=O)cc2C1`, 5.18%.
In the case of `NC(=O)c1cc2c(nc1-c1ccc3c(c1)CCO3)CCC2` it was -11.3%.
To `O=C(c1cscn1)N1CCCCC1c1nc2cc(F)ccc2[nH]1` (configuration not stated) belongs 7.59%; to `CCc1ccc(CN(CCN(C)C)Cc2ccc(C)s2)nc1`, -43%; to `CCc1nc(CC2CN(c3ncnc4nc(C)cc(C)c34)CCO2)no1` (configuration not stated), -5.79%.
Regarding `CN(Cc1nc(Cc2cccc(C(F)(F)F)c2)no1)C1CCOCC1`, the cytotoxicity at 10 µM is 6.39%.
For `Cc1nc(CC(C)C)cc(C(=O)N2C[C@@H](N(C)C)[C@H](C(C)C)C2)n1`, the cytotoxicity at 10 µM worked out at 9.26%.
Turning to `CN(C)C(=O)N1CCC(C(=O)N2CCOC(CC3CCCCC3)C2)CC1` (configuration not stated), the cytotoxicity at 10 µM came to 21.3%.
Regarding `CCCc1cc(N2CCC(NC3CCOCC3)CC2)nc(C)n1`, the cytotoxicity at 10 µM stood at 5.27%.
In the case of `CCCc1cc(C(=O)N2C[C@H]3CCC[C@@]3(CO)C2)[nH]n1` it was 10.4%; in that of `Cc1nnc(CN2CCN(C)C3(CCNC(=O)CC3)C2)s1` (configuration not stated), -8.22%; in that of `COCCN(Cc1nccs1)c1nc2c(s1)c(C)nn2C`, -47.6%.
Consider `CCNC(=O)c1cc(OC)c(OC)cc1N(C)S(C)(=O)=O`, for which the cytotoxicity at 10 µM turned out to be 1.56%.
To `Cc1cc(C)n(C(=O)Cn2nc(C)c(I)c2C)n1` belongs -6.52%; to `CCn1cc(N)c(-c2nnc3n2CCCC3)n1`, -8.72%.
To `Cn1cc(-c2cc(C(F)(F)F)n(CCCN)n2)cn1` belongs -6.11%.
In the case of `CCn1cnnc1C1CCN(C(=O)c2cccc(OC)c2OC)CC1`, the cytotoxicity at 10 µM is -7.96%.
In the case of `Cc1nc2cc(O)nn2c(C)c1CCC(=O)NCCc1ccccc1` it was -6.65%; in that of `Cc1cc(NC(=O)CN2CCCCC2Cn2nc(C)nc2C)on1` (configuration not stated), -2.19%.
On to `COc1cccc(CN(C)C(=O)NCc2c(C)cc(C)[nH]c2=O)c1`, for which the cytotoxicity at 10 µM is -7.98%.
In the case of `Cc1ncsc1C(=O)NC1CCN(CC(N)=O)CC1` it was -3.54%; in that of `Cc1cccc(OCCNC(=O)CN2CCc3cncnc3C2)c1`, -6.65%; in that of `Cc1cnc2c(S(=O)(=O)N(C)C3CCS(=O)(=O)C3)cccc2c1` (configuration not stated), -5.44%.
In the case of `Cc1nc(C)n(CC2CN(Cc3nc4ccccc4n3C)CCO2)n1` (configuration not stated) it was -4.68%; in that of `O=C(O)c1cc(S(=O)(=O)Nc2cccc(F)c2F)cc2c1OCCO2`, -3.65%; in that of `Cc1cc(C(=O)N2CCCN(Cc3nccn3C)CC2)no1`, 0.47%.
To `NC(=O)C1CCN(C(=O)NCCNc2ccccn2)CC1` belongs -12.8%; to `CCc1nc(CN(C)C2CCN(CC(=O)N3CCOCC3)C2)no1` (configuration not stated), -5.32%; to `O=C(N1CCCC(n2cncn2)C1)C1(c2ccccc2F)CCCC1` (configuration not stated), -4.24%.
In the case of `CC(C)c1nnc(CN2CCCC(Cn3cncn3)C2)o1` (configuration not stated), the cytotoxicity at 10 µM is -3.39%.
`Cc1cc(NC(=O)CN2CCn3c(nnc3C(C)C)C2)n(C)n1`: the cytotoxicity at 10 µM is -5.39%.
In the case of `CC(NCc1ccsc1)c1ccc2c(c1)NC(=O)CO2` (configuration not stated) it was -7.6%; in that of `COC(=O)c1cc(C(=O)N2CCC(C)CC2)n(-c2ccccc2)n1`, 0.103%.
To `Cc1cccc2c1CCN(c1cc(N3CCCC3CO)ncn1)C2` (configuration not stated) belongs -3.44%; to `Cc1ccc(C(=O)NS(=O)(=O)c2cc(Cl)ccc2Cl)c(=O)[nH]1`, -5.72%; to `Cn1cc(C(=O)NC2CCN(C(=O)NCCSC(F)(F)F)CC2)cn1`, 2.36%.
Regarding `CCc1nc(CN(Cc2cccs2)CC2CCCO2)no1` (configuration not stated), the cytotoxicity at 10 µM is 2.26%.
In the case of `CCOc1ncccc1CNC(=O)Nc1ccc(N(C)C)nc1` it was -11.8%.
To `CCc1nc(C)c(C(=O)NCCN2CCN(C(C)=O)CC2)s1` belongs -10.4%.
For `O=C(c1cccnc1N1CCOCC1)N1CCCC1Cn1cccn1` (configuration not stated), the cytotoxicity at 10 µM is -2.53%.
In the case of `CCC(C)[C@H](N)c1nnc(SCC(=O)Nc2cc(C)ccc2C)o1` (some centres not stated) it was -12.7%.
In the case of `Cc1cc(C(=O)N2CCN(C)CC2)nn1CC(=O)NCc1cccs1`, the cytotoxicity at 10 µM is -5.83%.
In the case of `COc1ccc(CN(Cc2cccnc2)CC2CCCO2)c(OC)c1` (configuration not stated) it was 1.13%; in that of `c1nc2c(c(C3CC3)n1)CCN(Cc1ccc3c(c1)OCO3)CC2`, -17.1%.
For the compound `O=C(c1ccco1)N1CC[C@@H]2CN(C3CCOCC3)CCO[C@@H]2C1`, the cytotoxicity at 10 µM is -112%.
In the case of `c1cnc(NC[C@@H]2CCC[C@@H]3CN(Cc4cccnc4)C[C@@H]32)nc1` it was -14.3%.
To `CN(C)CCO[C@@H]1CC[C@H]2[C@H]1OCCN2C(=O)COc1ccccc1` belongs -4.84%.
To `c1cncc(COCc2nnc3n2CCN(Cc2ccsc2)C3)c1` belongs -21.6%; to `CN(Cc1ccccn1)C1CCC[C@@H]2CN(CC3CC3)C[C@H]12` (some centres not stated), -113%.
Turning to `CCCn1nccc1NC(=O)CN1CCOC(Cn2cc(C)cn2)C1` (configuration not stated), the cytotoxicity at 10 µM was found to be 1.88%.
In the case of `O=C(NCC1CCCCC1)N1C[C@@H]2C[C@H](C(=O)N3CCOCC3)[C@H](C1)O2` it was -99.4%.
